Screening results deposited in PubChem by several laboratories.
Sampled rows, rich in hits. Any-hit rate of the full collection: about 2.6%.
SENP1 inh: SENP1 (human) catalytic domain inhibition | Q9P0U3 | recombinant SENP1 catalytic domain, CyPet-SUMO1-YPet FRET cleavage | inhibition, % at 10 µM | hit rate 0.21% among 360,000 | AID 624204;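 active = inhibition at least 30% at 10 µM, raw YFP signal under a set limit, fluorescence ratio 0.5 to 1.5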;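 note: 0% = enzyme with DMSO and 100% = no enzyme wells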
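Material: hSENP1 catalytic domain, recombinant; medium: Tris pH 8 with BME, BSA, NP40 and catalase; compound: single concentration of 10 µM compound, 0.5% DMSO final; technique: FRET read of cyan and yellow fluorescence; timing: 50 min enzyme reaction, room temperature, light-protected; reagent: SFCypet-SUMO1-SFYpet substrate at 25 nM; control set: no-enzyme low, enzyme-DMSO high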
SENP8 block-1: blocks the human protease SENP8; Q96LD8; purified SENP8, Z-RLRGG-aminoluciferin cleavage, luminescence; inhibition, % at 10 µM; hit rate 1.2% among 330,000; AID 2540; in the data active = inhibition above about 50%
Target sequence (Q96LD8 whole entry, looked up): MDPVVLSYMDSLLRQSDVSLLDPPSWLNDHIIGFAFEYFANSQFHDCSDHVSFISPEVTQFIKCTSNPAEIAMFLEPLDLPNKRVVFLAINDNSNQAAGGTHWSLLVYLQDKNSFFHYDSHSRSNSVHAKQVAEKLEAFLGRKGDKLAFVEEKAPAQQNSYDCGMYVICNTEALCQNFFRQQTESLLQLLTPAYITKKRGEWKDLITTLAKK
SENP7 block: blocks the human protease SENP7 | recombinant SENP7, Z-RLRGG-aminoluciferin luminescence, 40 min | Q9BQF6 | AID 434973 | hit rate 1.5% among 330,000 | inhibition, % at 5 µM;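 active = inhibition above about 50% at the single test dose, limit read from the data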;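 note: plate controls were DMSO with enzyme for no effect and no enzyme buffer wells for full effect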
SENP8 block-2: SENP8 (human) protease inhibition; recombinant SENP8, Nedd8 substrate fluorescence; inhibition, % at 20 µM; hit rate 0.64% among 360,000; AID 602440; in the data active = inhibition mostly above about 40%, no sharp cut-off; inactive = mostly below about 27%
Platelet DG rel: modulates dense granule release in human platelets | AID 1663 | hit rate 0.22% among 300,000 | human platelet-rich plasma, SFLLRN dense granule ATP release, luminescence | inhibition, %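 (compounds screened at 7.5 µM in platelet-rich plasma)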;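 active = mean replicate score, as percent of positive control, at or above 50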
SENP6 block: blocks the human protease SENP6. AID 2599. hit rate 1.8% among 330,000. Recombinant SENP6 catalytic domain, aminoluciferin luminescence. inhibition, % at 10 µM;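 active = inhibition above about 50% at the single tested dose, limit read from the data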;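 note: plate controls were DMSO wells with enzyme for no effect and DMSO wells lacking enzyme for full effect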
SENP8 conf: human SENP8 inhibition, confirmed; shares compounds with SENP7 block; Recombinant SENP8, Z-RLRGG-aminoluciferin luminescence, 60 min; inhibition, % at 12.5 µM; hit rate 40% among 6,200;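 active = mean inhibition across replicates above about 50%, limit read from the data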
SENP6 conf: confirmation of human SENP6 protease inhibitors | shares compounds with SENP7 block | recombinant SENP6, Z-RLRGG-aminoluciferin luminescence | inhibition, % at 12.5 µM | hit rate 58% among 6,200 | AID 488915
SENP7 conf: human SENP7 inhibition, confirmed; recombinant SENP7, Z-RLRGG-aminoluciferin luminescence, 40 min; inhibition, % at 12.5 µM; AID 488917; hit rate 69% among 6,200; shares compounds with SENP7 block
Casp3 select: caspase-3 inhibition (SENP selectivity assay); hit rate 60% among 6,200; AID 488918; purified caspase-3, Z-DEVD-aminoluciferin luminescence, 60 min; shares compounds with SENP7 block; inhibition, % at 12.5 µM;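 active = mean inhibition above about 50%, limit read from the data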;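 note: plate controls were enzyme with DMSO for no effect and wells without caspase-3 for full effect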
Target sequence (P42574 28-227 limits assumed): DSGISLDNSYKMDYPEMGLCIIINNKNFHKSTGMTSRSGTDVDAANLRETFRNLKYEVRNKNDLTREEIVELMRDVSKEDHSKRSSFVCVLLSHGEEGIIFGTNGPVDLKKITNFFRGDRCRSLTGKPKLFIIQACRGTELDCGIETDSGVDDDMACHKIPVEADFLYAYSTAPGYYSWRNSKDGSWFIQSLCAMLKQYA
SENP luc ctr: interferes with luciferase luminescence in SENP counter-screen; shares compounds with SENP7 block; Pre-incubated SENP8/Z-RLRGG-aminoluciferin, luciferase luminescence interference; inhibition, % at 12.5 µM; hit rate 39% among 6,200;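 active = mean inhibition above about 50% when retested at one dose, limit read from the data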;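 note: plate controls were DMSO wells with completed reaction for no effect and substrate without enzyme for full effect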
The depositor's hits bear a star; i = inactive; . = no result shown.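 Rule for the calls, unless noted: active = mean inhibition above about 50% in the one-dose retest (limit read from the data); inactive = the rest.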

SMILES	SENP1 inh	SENP8 block-1	SENP7 block	SENP8 block-2	Platelet DG rel	SENP6 block	SENP8 conf	SENP6 conf	SENP7 conf	Casp3 select	SENP luc ctr
CN(C)S(=O)(=O)c1ccc2nc(NC(=O)c3cccs3)sc2c1	3	40	55*	-237	12	73*	77*	74*	90*	72*	76*
O=S(=O)(NC1CCCCC1Nc1ccc(Cl)cc1)c1ccccc1 (centres undefined)	0	7	0	19	-3	-11	.	.	.	.	.
Cc1ccc(NC(=O)c2cc(-c3ccco3)on2)cc1	2	-1	19	-12	-1	2	.	.	.	.	.
O=C(/C=C/c1ccc(O)c(O)c1)NC(=O)c1ccccc1O	3	69*	59*	-7	1	74*	0	64*	90*	38	74*
Fc1ccc(-c2nnc(-c3ccc(F)cc3)o2)cc1	3	24	60*	22	5	52*	12	15	36	37	5
CCOc1ccc(C(=O)Nc2ccc3c(c2)OCCO3)cc1	3	71*	86*	8	28	84*	-7	77*	95*	87*	69*
O=c1[nH]c2ccc(S(=O)(=O)N3CCN(c4ccc(F)cc4)CC3)cc2o1	4	55*	1	4	-9	14	6	6	-7	-6	-2
COc1cc(/C=N/NC(=O)C(=O)/C=C2\NC3(CCCC3)Cc3ccccc32)ccc1O	-1	-6	-8	6	32	-8	.	.	.	.	.
c1ccc(CSc2nc3ccccc3[nH]2)cc1	2	69*	77*	17	6	-13	62*	72*	94*	80*	24
O=C(OCc1c(Cl)cccc1Cl)c1cnccn1	2	-2	1	30	0	-9	.	.	.	.	.
CCOC(=O)c1nn(-c2ccccc2C)c(=O)cc1OCC(=O)Nc1cccc(OC)c1	5	5	-9	17	-8	-6	.	.	.	.	.
Cc1cccc(N2CC(C(=O)Nc3nccs3)CC2=O)c1C (centres undefined)	2	-7	-1	14	12	-18	.	.	.	.	.
COc1ccc(N2C(=O)/C(=C/c3ccc([N+](=O)[O-])cc3)C=C2c2ccccc2)cc1	-1	1	60*	21	-17	-9	7	7	9	7	2
Cc1nc(SCC(=O)Nc2nc3ccccc3s2)c(C#N)c(C)c1C	-53	0	6	0	11	-4	.	.	.	.	.
O=C(NN1C(=O)C2C3c4ccccc4C(c4ccccc43)[C@@H]2C1=O)c1ccccc1 (some centres undefined)	-2	-1	2	14	9	-5	.	.	.	.	.
O=C(O)c1cccc(N/N=C/c2ccc(OC(F)(F)F)cc2)c1	0	98*	34	12	11	99*	-6	100*	103*	94*	99*
COc1ccc2nc3sc(C(=O)N4CCN(C)CC4)cc3cc2c1	-2	2	3	-289	5	-10	.	.	.	.	.
O=C(OCc1csc(-c2ccccc2)n1)c1cccs1	0	92*	96*	20	-9	95*	97*	97*	101*	91*	90*
CC1(C)CC(=O)C(N=Nc2cccc([N+](=O)[O-])c2)=C(O)C1	-3	16	45	20	8	25	.	.	.	.	.
CCCc1cc(C(=O)Nc2cccnc2)no1	-1	24	37	1	9	-10	.	.	.	.	.
O=C(COC(=O)c1ccc(Cl)nc1)Nc1cc(S(=O)(=O)N2CCOCC2)ccc1Cl	-3	-8	-7	-9	.	0	.	.	.	.	.
O=C1NC(Cc2ccccc2)c2nc3ccc(F)cc3c(=O)n2-c2cc(Cl)ccc21 (centres undefined)	.	-1	-2	.	.	-11	.	.	.	.	.
Cc1ccc(NC(=O)c2noc3c2CCCCC3)cc1C	3	9	62*	11	2	44	14	13	27	18	9
Cc1cc(=O)oc2cc(OCC(=O)Nc3nccs3)ccc12	1	26	29	-83	-3	42	.	.	.	.	.
Cc1ccc(N=Nc2c(O)n(CN3CCOCC3)c3ccccc23)cc1	-2	78*	84*	6	-4	67*	33	88*	98*	63*	26
SMILES	SENP1 inh	SENP8 block-1	SENP7 block	SENP8 block-2	Platelet DG rel	SENP6 block	SENP8 conf	SENP6 conf	SENP7 conf	Casp3 select	SENP luc ctr
O=C1COc2ccc3ccccc3c21	3	1	2	-37	2	-2	.	.	.	.	.
COc1ccc(/C=C2\SC(=S)N(CCC(=O)N3CCOCC3)C2=O)cc1	-21	-20	-13	19	-35	-17	.	.	.	.	.
CCc1ccc(C(=O)O)cc1	1	0	-5	29	-3	7	.	.	.	.	.
CC(=O)c1ccc(NC(=O)/C(Cl)=C/c2ccccc2)cc1	3	45	85*	6	15	67*	13	19	23	20	8
COc1ccccc1N1CCN(C(=O)CNC(=O)c2ccc(Cl)cc2Cl)CC1	-1	2	-1	5	-10	-12	.	.	.	.	.
CCOC(=O)C1(C(F)(F)F)N=C(C(F)(F)F)Nc2ccccc21 (centres undefined)	0	-5	72*	5	0	3	9	7	2	-4	-8
CSc1ccc(C2C(C(=O)c3ccco3)=C(O)C(=O)N2c2nnc(SC)s2)cc1 (centres undefined)	27	43	10	-75	-6	75*	17	15	0	5	19
Cc1sc2ncnc(SCC(=O)Nc3ccc(S(=O)(=O)N4CCOCC4)cc3)c2c1C	-5	9	-4	-20	.	7	.	.	.	.	.
CCOC(=O)C1CCN(c2ncnc3c2oc2ccccc23)CC1	0	-1	0	-34	0	-15	.	.	.	.	.
O=c1[nH]c2ccccc2nc1/C=C/c1ccc(O)cc1	-27	93*	92*	-385	35	93*	97*	98*	102*	92*	83*
Cc1cc(C)cc(CC2CC(=O)N(c3ccc([N+](=O)[O-])cc3)C2=O)c1 (centres undefined)	1	8	-9	30	10	-9	.	.	.	.	.
O=C(O)c1nccnc1C(=O)Nc1ccc(Cl)cn1	1	11	2	11	-7	97*	-9	-7	-6	6	5
O=C(/C=C\c1ccccc1)Nc1nccs1	4	61*	88*	5	15	83*	59*	61*	95*	88*	19
